Assay results: ChEMBL document CHEMBL5649170, “Sustained microglial depletion with CSF1R inhibitor impairs parenchymal plaque development in an Alzheimer's disease model” (Nat Commun, 2019)
pIC50: −log10 of the molar value. Active and inactive are the calls of the source. The calls are words filed in the database; no cut-off is given here.

What was measured:
[1] = target: T1, Macrophage colony-stimulating factor 1 receptor (Mus musculus) (UniProt P09581); experiment: In vivo inhibition of CSF1R in 5XFAD mouse assessed as appearance of CAA in […] cortex at 600 ppm administered as rodent chow starting from 1.5 months and measured after 5 months by immunolabeling based confocal microscopic analysis; settings: route po, time 3.5 months
T1 sequence (whole entry): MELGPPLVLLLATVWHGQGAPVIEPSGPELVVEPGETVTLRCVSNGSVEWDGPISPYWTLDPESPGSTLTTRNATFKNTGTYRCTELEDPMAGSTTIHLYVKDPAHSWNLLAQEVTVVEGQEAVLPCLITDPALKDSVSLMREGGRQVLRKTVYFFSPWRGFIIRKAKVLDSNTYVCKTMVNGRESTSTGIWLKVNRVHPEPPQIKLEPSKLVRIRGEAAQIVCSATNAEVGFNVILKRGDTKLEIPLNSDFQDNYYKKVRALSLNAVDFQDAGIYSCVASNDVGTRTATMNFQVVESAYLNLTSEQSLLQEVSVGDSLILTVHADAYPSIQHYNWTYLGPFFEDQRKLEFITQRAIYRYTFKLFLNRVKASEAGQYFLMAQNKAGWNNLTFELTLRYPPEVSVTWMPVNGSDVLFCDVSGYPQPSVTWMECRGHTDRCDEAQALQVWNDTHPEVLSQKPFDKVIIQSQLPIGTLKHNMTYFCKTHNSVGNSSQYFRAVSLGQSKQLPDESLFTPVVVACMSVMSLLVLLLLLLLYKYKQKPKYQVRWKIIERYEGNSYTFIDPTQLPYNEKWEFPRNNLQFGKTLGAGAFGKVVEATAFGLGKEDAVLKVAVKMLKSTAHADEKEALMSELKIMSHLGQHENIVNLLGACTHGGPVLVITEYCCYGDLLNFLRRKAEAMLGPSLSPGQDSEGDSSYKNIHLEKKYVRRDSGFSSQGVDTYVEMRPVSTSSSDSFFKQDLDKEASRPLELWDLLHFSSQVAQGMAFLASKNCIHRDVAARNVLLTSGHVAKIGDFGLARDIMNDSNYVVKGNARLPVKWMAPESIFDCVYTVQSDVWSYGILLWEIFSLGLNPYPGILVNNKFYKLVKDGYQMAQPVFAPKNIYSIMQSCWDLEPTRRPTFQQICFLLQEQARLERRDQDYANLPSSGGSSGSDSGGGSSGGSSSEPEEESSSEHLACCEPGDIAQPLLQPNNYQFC

[2] = target: Serine/threonine-protein kinase Chk1 (Homo sapiens, UniProt O14757); experiment: Inhibition of CHEK1 (unknown origin)
Chain of Serine/threonine-protein kinase Chk1 (O14757 whole entry): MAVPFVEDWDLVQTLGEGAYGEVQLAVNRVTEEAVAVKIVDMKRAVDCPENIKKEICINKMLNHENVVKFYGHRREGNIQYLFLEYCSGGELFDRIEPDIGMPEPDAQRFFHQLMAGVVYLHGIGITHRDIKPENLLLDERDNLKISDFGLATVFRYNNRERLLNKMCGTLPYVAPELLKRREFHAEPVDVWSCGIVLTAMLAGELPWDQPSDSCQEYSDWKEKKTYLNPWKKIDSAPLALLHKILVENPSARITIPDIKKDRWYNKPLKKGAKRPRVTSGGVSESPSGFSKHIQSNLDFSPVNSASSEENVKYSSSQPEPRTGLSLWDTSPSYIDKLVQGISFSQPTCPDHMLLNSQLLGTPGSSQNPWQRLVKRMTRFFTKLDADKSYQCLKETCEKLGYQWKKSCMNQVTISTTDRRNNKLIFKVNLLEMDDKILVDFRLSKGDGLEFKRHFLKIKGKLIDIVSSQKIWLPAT

[3] = Effect on ccl6 gene expression in 5XFAD mouse hippocampus at 1200 ppm administered as rodent chow starting from 1.5 months and measured after 7 months by RNA-Seq analysis (reference value: 5.688 to 8.240 RPKM); type: functional; settings: route po, time 5.5 months, 4015 h
[4] = target: Cyclin-dependent kinase 1/cyclin B1 (Homo sapiens, UniProt P06493); experiment: Inhibition of CDK1/CyclinB (unknown origin); type: protein-complex assay
Chain of Cyclin-dependent kinase 1/cyclin B1 (P06493 whole entry): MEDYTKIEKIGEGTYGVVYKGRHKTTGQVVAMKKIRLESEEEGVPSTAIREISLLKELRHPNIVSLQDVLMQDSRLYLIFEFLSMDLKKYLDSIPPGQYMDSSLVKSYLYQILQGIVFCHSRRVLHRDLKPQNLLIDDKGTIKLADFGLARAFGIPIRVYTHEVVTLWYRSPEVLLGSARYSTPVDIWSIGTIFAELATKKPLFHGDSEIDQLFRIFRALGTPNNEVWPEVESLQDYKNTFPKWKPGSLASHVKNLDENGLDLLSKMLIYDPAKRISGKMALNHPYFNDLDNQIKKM
Chain of Cyclin-dependent kinase 1/cyclin B1 (P14635 whole entry, further chain): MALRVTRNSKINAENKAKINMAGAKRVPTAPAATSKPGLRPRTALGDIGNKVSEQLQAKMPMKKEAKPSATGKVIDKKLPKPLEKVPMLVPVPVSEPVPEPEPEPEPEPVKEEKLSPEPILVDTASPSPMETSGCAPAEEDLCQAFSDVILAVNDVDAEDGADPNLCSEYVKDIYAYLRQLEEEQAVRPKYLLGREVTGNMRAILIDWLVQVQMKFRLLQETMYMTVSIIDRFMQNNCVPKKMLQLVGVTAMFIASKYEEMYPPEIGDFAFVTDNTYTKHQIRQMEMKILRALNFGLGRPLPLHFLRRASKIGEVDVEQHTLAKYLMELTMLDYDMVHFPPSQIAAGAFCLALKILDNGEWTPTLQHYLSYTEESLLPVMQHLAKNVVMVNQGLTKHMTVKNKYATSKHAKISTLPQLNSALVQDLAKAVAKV

[5] = target: Tyrosine-protein kinase JAK2 (Homo sapiens, UniProt O60674); experiment: Inhibition of JAK2 (unknown origin)
[6] = target: Fibroblast growth factor receptor 1 (Homo sapiens, UniProt P11362); experiment: Inhibition of FGFR1 (unknown origin)
Chain of Fibroblast growth factor receptor 1 (P11362 whole entry): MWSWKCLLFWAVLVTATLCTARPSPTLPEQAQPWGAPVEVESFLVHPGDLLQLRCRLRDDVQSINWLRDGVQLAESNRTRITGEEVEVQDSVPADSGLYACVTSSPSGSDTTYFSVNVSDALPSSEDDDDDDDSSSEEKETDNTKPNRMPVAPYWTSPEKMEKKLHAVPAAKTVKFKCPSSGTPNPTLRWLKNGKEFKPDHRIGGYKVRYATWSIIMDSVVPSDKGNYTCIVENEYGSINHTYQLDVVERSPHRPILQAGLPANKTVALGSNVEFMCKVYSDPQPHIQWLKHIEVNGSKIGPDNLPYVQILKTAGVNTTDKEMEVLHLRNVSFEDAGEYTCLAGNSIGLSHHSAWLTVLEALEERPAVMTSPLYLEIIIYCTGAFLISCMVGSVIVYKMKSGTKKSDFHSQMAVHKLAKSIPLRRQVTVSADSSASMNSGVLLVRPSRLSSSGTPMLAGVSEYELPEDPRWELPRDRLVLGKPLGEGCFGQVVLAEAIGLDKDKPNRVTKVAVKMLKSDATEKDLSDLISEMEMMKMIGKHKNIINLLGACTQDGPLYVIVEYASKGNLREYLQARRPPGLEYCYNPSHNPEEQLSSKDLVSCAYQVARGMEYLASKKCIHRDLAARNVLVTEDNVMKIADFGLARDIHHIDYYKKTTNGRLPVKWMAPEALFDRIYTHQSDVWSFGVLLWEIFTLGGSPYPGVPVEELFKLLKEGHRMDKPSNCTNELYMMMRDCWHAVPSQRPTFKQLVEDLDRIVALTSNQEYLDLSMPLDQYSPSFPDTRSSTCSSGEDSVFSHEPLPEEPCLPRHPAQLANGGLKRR

[7] = target: Tyrosine-protein kinase ABL2 (Homo sapiens, UniProt P42684); experiment: Inhibition of ABL2 (unknown origin)
Activin receptor type-1B = Activin receptor type-1B (Homo sapiens, UniProt P36896); experiment: Inhibition of ACVR1B (unknown origin)
Chain of Activin receptor type-1B (P36896 whole entry): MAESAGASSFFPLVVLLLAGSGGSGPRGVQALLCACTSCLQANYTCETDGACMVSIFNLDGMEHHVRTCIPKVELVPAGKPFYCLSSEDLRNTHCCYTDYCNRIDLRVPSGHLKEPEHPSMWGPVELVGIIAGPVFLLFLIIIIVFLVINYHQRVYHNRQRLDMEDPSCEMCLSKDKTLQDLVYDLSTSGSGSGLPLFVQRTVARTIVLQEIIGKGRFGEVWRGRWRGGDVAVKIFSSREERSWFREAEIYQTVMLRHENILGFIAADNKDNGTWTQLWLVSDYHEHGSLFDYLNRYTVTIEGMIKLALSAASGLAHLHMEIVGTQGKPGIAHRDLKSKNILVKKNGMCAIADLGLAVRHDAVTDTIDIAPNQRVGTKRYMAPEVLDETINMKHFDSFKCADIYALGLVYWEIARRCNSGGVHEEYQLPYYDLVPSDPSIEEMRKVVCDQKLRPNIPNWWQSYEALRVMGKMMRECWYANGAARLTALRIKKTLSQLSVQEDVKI

[8] = target: Serine/threonine-protein kinase mTOR (Homo sapiens, UniProt P42345); experiment: Inhibition of FRAP1 (unknown origin)
[9] = target: Cytoplasmic tyrosine-protein kinase BMX (Homo sapiens, UniProt P51813); experiment: Inhibition of BMX (unknown origin)
Chain of Cytoplasmic tyrosine-protein kinase BMX (P51813 whole entry): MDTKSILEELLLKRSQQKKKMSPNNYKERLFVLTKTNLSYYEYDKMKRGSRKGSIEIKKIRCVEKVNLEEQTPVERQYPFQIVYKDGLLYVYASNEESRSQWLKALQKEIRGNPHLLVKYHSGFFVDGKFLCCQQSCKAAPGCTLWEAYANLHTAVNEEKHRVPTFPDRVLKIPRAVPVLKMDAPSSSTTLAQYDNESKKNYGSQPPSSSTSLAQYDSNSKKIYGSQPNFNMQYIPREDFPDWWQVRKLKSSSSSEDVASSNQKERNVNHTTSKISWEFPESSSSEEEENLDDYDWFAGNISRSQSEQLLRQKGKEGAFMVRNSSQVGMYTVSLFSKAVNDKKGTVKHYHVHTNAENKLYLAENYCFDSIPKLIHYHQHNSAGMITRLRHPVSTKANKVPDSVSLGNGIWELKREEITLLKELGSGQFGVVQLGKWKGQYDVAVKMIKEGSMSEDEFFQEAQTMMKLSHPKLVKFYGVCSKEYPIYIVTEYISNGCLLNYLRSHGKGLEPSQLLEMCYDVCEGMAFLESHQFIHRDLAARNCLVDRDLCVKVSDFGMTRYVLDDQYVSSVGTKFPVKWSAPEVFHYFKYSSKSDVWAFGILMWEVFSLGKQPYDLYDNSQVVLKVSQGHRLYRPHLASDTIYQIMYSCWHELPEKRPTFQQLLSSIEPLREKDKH

[10] = target: Casein kinase II subunit alpha' (Homo sapiens, UniProt P19784); experiment: Inhibition of CSNK2A2 (unknown origin)
Chain of Casein kinase II subunit alpha' (P19784 whole entry): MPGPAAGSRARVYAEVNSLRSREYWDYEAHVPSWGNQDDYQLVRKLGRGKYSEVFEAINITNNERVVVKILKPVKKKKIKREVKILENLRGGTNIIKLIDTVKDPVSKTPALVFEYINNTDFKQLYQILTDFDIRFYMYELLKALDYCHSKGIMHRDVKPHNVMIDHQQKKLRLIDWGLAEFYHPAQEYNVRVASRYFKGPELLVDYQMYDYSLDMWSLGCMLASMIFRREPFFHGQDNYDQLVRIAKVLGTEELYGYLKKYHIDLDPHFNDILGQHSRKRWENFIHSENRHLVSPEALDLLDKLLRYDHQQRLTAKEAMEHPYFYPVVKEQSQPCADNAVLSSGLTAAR

[11] = Toxicity in wildtype mouse assessed as time spent in closed arm at 1200 ppm administered as rodent chow for 10 to 24 weeks by Elevated plus maze test (reference value: 73.3 to 220.6 sec); settings: in vivo, po, time 10-24 weeks
Mus musculus [12] = experiment: Antialzheimer activity in 5XFAD mouse assessed as number of S100bteta positive cells per FOV in somatosensory cortex at 1200 ppm administered as rodent chow for 10 to 24 weeks by immunolabelling based confocal microscopic analysis (reference value: 283 to 357); type: functional; settings: route po, time 10-24 weeks
[13] = target: Interleukin-1 receptor-associated kinase 4 (Homo sapiens, UniProt Q9NWZ3); experiment: Inhibition of IRAK4 (unknown origin)
Chain of Interleukin-1 receptor-associated kinase 4 (Q9NWZ3 whole entry): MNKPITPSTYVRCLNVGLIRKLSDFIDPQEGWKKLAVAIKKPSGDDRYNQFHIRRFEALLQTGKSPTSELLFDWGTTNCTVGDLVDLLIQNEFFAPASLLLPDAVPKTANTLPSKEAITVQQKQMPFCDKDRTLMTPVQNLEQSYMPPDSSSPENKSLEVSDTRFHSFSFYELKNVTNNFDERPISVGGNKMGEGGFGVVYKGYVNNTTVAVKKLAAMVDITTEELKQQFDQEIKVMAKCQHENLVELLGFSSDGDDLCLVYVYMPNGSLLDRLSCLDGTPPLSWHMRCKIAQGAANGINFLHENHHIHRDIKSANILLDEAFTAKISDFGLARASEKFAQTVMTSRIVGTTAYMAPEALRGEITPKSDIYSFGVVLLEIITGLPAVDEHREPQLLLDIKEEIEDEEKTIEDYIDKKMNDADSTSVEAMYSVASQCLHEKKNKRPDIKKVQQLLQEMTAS

[14] = Effect on ccl6 gene expression in wild type mouse hippocampus at 1200 ppm administered as rodent chow starting from 1.5 months and measured after 7 months by RNA-Seq analysis (reference value: 0.451 to 0.597 RPKM); type: functional; settings: route po, time 5.5 months, 4015 h
[15] = Effect on ccl6 gene expression in wild type mouse cortex at 1200 ppm administered as rodent chow starting from 1.5 months and measured after 7 months by RNA-Seq analysis (reference value: 0.280 to 1.162 RPKM); type: functional; settings: route po, time 5.5 months, 4015 h
[16] = target: Protein kinase C eta type (Homo sapiens, UniProt P24723); experiment: Inhibition of PRKCH (unknown origin)
Chain of Protein kinase C eta type (P24723 whole entry): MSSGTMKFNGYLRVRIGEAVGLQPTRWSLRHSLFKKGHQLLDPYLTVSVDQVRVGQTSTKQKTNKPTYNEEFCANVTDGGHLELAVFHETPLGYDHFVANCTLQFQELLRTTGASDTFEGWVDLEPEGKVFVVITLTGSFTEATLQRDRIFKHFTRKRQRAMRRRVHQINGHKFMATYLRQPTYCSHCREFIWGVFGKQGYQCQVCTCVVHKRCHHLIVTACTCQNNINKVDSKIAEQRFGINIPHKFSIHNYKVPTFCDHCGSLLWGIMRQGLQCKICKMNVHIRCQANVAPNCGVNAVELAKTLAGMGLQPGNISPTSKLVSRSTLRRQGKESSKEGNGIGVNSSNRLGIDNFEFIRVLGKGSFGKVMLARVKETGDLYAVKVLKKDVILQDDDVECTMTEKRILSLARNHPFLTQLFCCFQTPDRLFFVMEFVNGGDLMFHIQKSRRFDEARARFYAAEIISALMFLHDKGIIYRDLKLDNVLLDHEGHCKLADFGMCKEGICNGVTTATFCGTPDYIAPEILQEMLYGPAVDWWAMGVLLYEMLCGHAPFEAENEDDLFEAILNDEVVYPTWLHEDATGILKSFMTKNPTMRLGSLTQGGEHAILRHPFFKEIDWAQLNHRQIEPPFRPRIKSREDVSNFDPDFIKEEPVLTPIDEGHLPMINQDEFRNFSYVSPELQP

Mus musculus [17] = experiment: Antialzheimer activity in 5XFAD mouse assessed as pyroglutamte-3 immunoreactivity in thalamus at 1200 ppm administered as rodent chow for 24 weeks by immunolabeling based confocal microscopic analysis; type: functional, organism-based; settings: route po
Mus musculus [18] = experiment: Antialzheimer activity in 5XFAD mouse assessed as number of Iba1 positive cells per FOV in subiculum at 1200 ppm administered as rodent chow starting from 1.5 months and measured after 7 months by immunolabeling based confocal microscopic analysis (reference value: 1284 to 1582); type: functional; settings: route po, time 5.5 months, 4015 h
[19] = Effect on Ctsd gene expression in wild type mouse hippocampus at 1200 ppm administered as rodent chow starting from 1.5 months and measured after 7 months by RNA-Seq analysis (reference value: 111.753 to 176.402 RPKM); type: functional; settings: route po, time 5.5 months, 4015 h
Mus musculus [20] = experiment: Antialzheimer activity in 5XFAD mouse assessed as amyloidbeta42 level in detergent insoluble thalamus fraction measured per microgram protein at 1200 ppm administered as rodent chow starting from 1.5 months and measured after 7 months by ELISA (reference value: 905.886 to 11631931 pg); type: functional; settings: route po, time 5.5 months, 4015 h
[21] = Effect on Chrm3 gene expression in wildtype mouse hippocampus assessed as percent change in Reads Per kilo base per Million mapped reads at 1200 ppm administered as rodent chow starting from 1.5 months and measured after 7 months by RNA-Seq analysis (reference value: 85.337 to 114.189 %); type: functional; settings: route po, time 5.5 months, 4015 h
Procedure, shortened: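 WT and 5xFAD mice were treated with 1200 ppm PLX5622 chow or control chow from 1.5 to 7 months of age. Brains were microdissected into cortex, hippocampus and thalamus, and RNA was extracted from tissue powder. Whole-transcriptome RNA-Seq libraries were sequenced, with n = 4 per group per region (48 samples).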

[22] = Clearance in monkey at 1.35 mg/kg, iv administered as single dose; type: ADME, organism-based, Macaca mulatta; settings: rhesus monkey, in vivo

FC(F)(F)c1ccc(CNc2ccc(Cc3c[nH]c4ncc(Cl)cc34)cn2)cn1 [PEXIDARTINIB]
inhibition [1]: Active

COc1ncc(F)cc1CNc1ccc(Cc2c[nH]c3ncc(C)cc23)c(F)n1 [PLX-5622]
pIC50 [2]: < 6.00
Activity [3]: 0.488 RPKM
pIC50 [4]: < 6.00
pIC50 [5]: < 6.00
pIC50 [6]: < 6.00
pIC50 [7]: < 6.00
pIC50 (Activin receptor type-1B): < 6.00
pIC50 [8]: < 6.00
pIC50 [9]: < 6.00
pIC50 [10]: < 6.00
Time [11]: 90.5 s
Activity (Mus musculus [12]): 307
pIC50 [13]: < 6.00
Activity [14]: 0 RPKM
Activity [15]: 0 RPKM
pIC50 [16]: < 6.00
Activity (Mus musculus [17]): Active
Activity (Mus musculus [18]): 25
Activity [19]: 89.626 RPKM
Flu intensity (Mus musculus [20]): 4280.692 a.u.
Activity [21]: 79.458%
clearance [22]: 11 mL/min/kg
